{"source": "ChEMBL document CHEMBL5030525", "about": "“Design, synthesis and antitumor activity evaluation of trifluoromethyl-substituted pyrimidine derivatives” (Bioorg Med Chem Lett, 2021)", "key": {"[1]": {"tested_on": "NCI-H1975", "test": "Effect on cell cycle progression in human NCI-H1975 cells assessed a accumulation of cells at G2/M phase at 4 uM measured after 24 hrs by RNase A/PI staining based flow cytometry analysis (Rvb= 5.78%)", "assay_type": "functional"}, "[2]": {"tested_on": "NCI-H1975", "test": "Inhibition of colony formation in human NCI-H1975 cells at 4 uM measured after 9 days by crystal violet staining based microscopic analysis relative to control", "assay_type": "functional", "conditions": "NCI-H1975, 216 h, time 9 day", "method_in_brief": "(§1)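 Log-phase cells were seeded at 1000 per well, incubated about 24 h, then exposed to 0, 1, 2 or 4 μM for 9 days. Cells were PBS-washed, fixed with ice-cold methanol for 30 min, and stained with crystal violet for 30 min. Plates were photographed and colonies examined by microscopy.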"}, "[3]": {"tested_on": "NCI-H1975", "test": "Induction of apoptosis in human NCI-H1975 cells assessed as increase in total apoptotic cells at 4 uM measured after 48 hrs by Annexin V-FITC/PI staining double staining based flow cytometry analysis (Rvb= 3.86%)", "assay_type": "functional"}, "[4]": {"tested_on": "NCI-H1975", "test": "Effect on cell cycle progression in human NCI-H1975 cells assessed a accumulation of cells at S phase at 4 uM measured after 24 hrs by RNase A/PI staining based flow cytometry analysis (Rvb= 52.06%)", "assay_type": "functional"}, "[5]": {"tested_on": "NCI-H1975", "test": "Induction of apoptosis in human NCI-H1975 cells assessed as increase in P53 expression at 1 to 4 uM measured after 48 hrs by western blot analysis", "assay_type": "functional, cell-based", "conditions": "dose 1-4 µM", "method_in_brief": "(§2)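 H1975 cells in dishes were incubated 24 h, then treated at 0, 1, 2 or 4 μM for 48 h. Cells were trypsinised and lysed in RIPA, and protein was quantified by BCA. Proteins were separated by SDS-PAGE, transferred to nitrocellulose, and blocked in 5% skim milk. Primary antibodies were applied overnight at 4 °C, then secondary (1:10000) for 2 h. Detection was by ECL, with GAPDH as control and densitometry.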"}, "[6]": {"tested_on": "NCI-H1975", "test": "Induction of apoptosis in human NCI-H1975 cells assessed as nucleus shrinkage at 2 to 4 uM measured after 48 hrs by DAPI staining based fluorescence microscopic analysis", "assay_type": "functional, cell-based", "conditions": "dose 2-4 µM", "method_in_brief": "(§3)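 H1975 cells were seeded at 2×10^5 per well and incubated 24 h, then exposed to 0, 2 or 4 μM for 48 h. Cells were PBS-washed, fixed in pre-cooled methanol at 4 °C for 10 min, and stained with DAPI in the dark. Nuclear morphology was imaged by fluorescence microscopy.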"}, "[7]": {"tested_on": "NCI-H1975", "test": "Induction of apoptosis in human NCI-H1975 cells assessed as increase in total apoptotic cells at 1 uM measured after 72 hrs by Annexin V-FITC/PI staining double staining based flow cytometry analysis (Rvb= 3.86%)", "assay_type": "functional"}, "[8]": {"tested_on": "GES1", "test": "Cytotoxicity against human GES1 cells assessed as reduction in cell viability measured after 72 hrs by MTT assay", "assay_type": "cell-based", "conditions": "GES1, 72 h", "method_in_brief": "(§4)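 Cells in log phase were seeded at 3000–5000 per well and cultured 24 h at 37 °C, then exposed to a range of compound concentrations in fresh medium for 72 h. MTT was added and incubated 4 h at 37 °C, formazan was dissolved in DMSO, and absorbance was read at 490 nm. IC50 was taken from survival rate, as mean ± SD of three independent experiments. Stocks were 10 mM in DMSO.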"}, "[9]": {"test": "Selectivity index, ratio of IC50 for cytotoxicity against human GES1 cells to IC50 for antiproliferative activity against human NCI-H1975 cells", "assay_type": "toxicity, cell-based", "conditions": "GES1 cells versus NCI-H1975 cells, read-out: Ratio IC50", "method_in_brief": "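Ratio of GES-1 IC50 to H1975 IC50. Both came from the 72 h MTT assay, with IC50 as the mean ± SD of three separate experiments.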"}, "[10]": {"tested_on": "NCI-H1975", "test": "Effect on cell cycle progression in human NCI-H1975 cells assessed a accumulation of cells at S phase at 2 uM measured after 24 hrs by RNase A/PI staining based flow cytometry analysis (Rvb= 52.06%)", "assay_type": "functional"}, "[11]": {"tested_on": "NCI-H1975", "test": "Effect on cell cycle progression in human NCI-H1975 cells assessed a accumulation of cells at G1 phase at 2 uM measured after 24 hrs by RNase A/PI staining based flow cytometry analysis (Rvb= 42.16%)", "assay_type": "functional"}, "[12]": {"tested_on": "NCI-H1975", "test": "Antiproliferative activity against human NCI-H1975 cells assessed as inhibition of cell growth measured after 72 hrs by MTT assay", "assay_type": "functional, cell-based", "conditions": "NCI-H1975, 72 h", "method_in_brief": "as §4"}, "[13]": {"tested_on": "NCI-H1975", "test": "Induction of apoptosis in human NCI-H1975 cells assessed as appearance of dense particles at 2 to 4 uM measured after 48 hrs by DAPI staining based fluorescence microscopic analysis", "assay_type": "functional, cell-based", "conditions": "dose 2-4 µM", "method_in_brief": "as §3"}, "[14]": {"tested_on": "NCI-H1975", "test": "Effect on cell cycle progression in human NCI-H1975 cells assessed a accumulation of cells at G1 phase at 1 uM measured after 24 hrs by RNase A/PI staining based flow cytometry analysis (Rvb= 42.16%)", "assay_type": "functional"}, "[15]": {"tested_on": "NCI-H1975", "test": "Induction of apoptosis in human NCI-H1975 cells assessed as increase in total apoptotic cells at 2 uM measured after 48 hrs by Annexin V-FITC/PI staining double staining based flow cytometry analysis (Rvb= 3.86%)", "assay_type": "functional"}, "[16]": {"tested_on": "NCI-H1975", "test": "Effect on cell cycle progression in human NCI-H1975 cells assessed a accumulation of cells at S phase at 1 uM measured after 24 hrs by RNase A/PI staining based flow cytometry analysis (Rvb= 52.06%)", "assay_type": "functional"}, "[17]": {"tested_on": "NCI-H1975", "test": "Induction of apoptosis in human NCI-H1975 cells assessed as increase in total apoptotic cells at 2 uM measured after 72 hrs by Annexin V-FITC/PI staining double staining based flow cytometry analysis (Rvb= 3.86%)", "assay_type": "functional"}, "[18]": {"tested_on": "NCI-H1975", "test": "Effect on cell cycle progression in human NCI-H1975 cells assessed a accumulation of cells at G1 phase at 4 uM measured after 24 hrs by RNase A/PI staining based flow cytometry analysis (Rvb= 42.16%)", "assay_type": "functional"}, "[19]": {"tested_on": "NCI-H1975", "test": "Effect on cell cycle progression in human NCI-H1975 cells assessed a accumulation of cells at G2/M phase at 1 uM measured after 24 hrs by RNase A/PI staining based flow cytometry analysis (Rvb= 5.78%)", "assay_type": "functional"}, "[20]": {"tested_on": "NCI-H1975", "test": "Induction of apoptosis in human NCI-H1975 cells assessed as increase in number of change in apoptotic morphology at 2 to 4 uM measured after 48 hrs by DAPI staining based fluorescence microscopic analysis", "assay_type": "functional, cell-based", "conditions": "dose 2-4 µM", "method_in_brief": "as §3"}, "[21]": {"tested_on": "PC-3", "test": "Antiproliferative activity against human PC-3 cells assessed as inhibition of cell growth measured after 72 hrs by MTT assay", "assay_type": "functional, cell-based", "conditions": "PC-3, 72 h", "method_in_brief": "as §4"}, "[22]": {"tested_on": "MGC-803", "test": "Antiproliferative activity against human MGC-803 cells assessed as inhibition of cell growth measured after 72 hrs by MTT assay", "assay_type": "functional, cell-based", "conditions": "MGC-803, 72 h", "method_in_brief": "as §4"}, "[23]": {"tested_on": "MCF7", "test": "Antiproliferative activity against human MCF7 cells assessed as inhibition of cell growth measured after 72 hrs by MTT assay", "assay_type": "functional, cell-based", "conditions": "MCF7, 72 h", "method_in_brief": "as §4"}, "[24]": {"tested_on": "NCI-H1975", "test": "Induction of apoptosis in human NCI-H1975 cells assessed as increase in Bax protein expression at 1 to 4 uM measured after 48 hrs by western blot analysis", "assay_type": "functional, cell-based", "conditions": "dose 1-4 µM", "method_in_brief": "as §2"}, "[25]": {"tested_on": "NCI-H1975", "test": "Induction of apoptosis in human NCI-H1975 cells assessed as increase in total apoptotic cells at 1 uM measured after 48 hrs by Annexin V-FITC/PI staining double staining based flow cytometry analysis (Rvb= 3.86%)", "assay_type": "functional"}, "[26]": {"tested_on": "NCI-H1975", "test": "Induction of apoptosis in human NCI-H1975 cells assessed as increase in total apoptotic cells at 4 uM measured after 72 hrs by Annexin V-FITC/PI staining double staining based flow cytometry analysis (Rvb= 3.86%)", "assay_type": "functional"}, "[27]": {"tested_on": "NCI-H1975", "test": "Induction of apoptosis in human NCI-H1975 cells assessed as broken nucleus at 2 to 4 uM measured after 48 hrs by DAPI staining based fluorescence microscopic analysis", "assay_type": "functional, cell-based", "conditions": "dose 2-4 µM", "method_in_brief": "as §3"}, "[28]": {"tested_on": "NCI-H1975", "test": "Inhibition of colony formation in human NCI-H1975 cells measured after 9 days by crystal violet staining based microscopic analysis", "assay_type": "functional, cell-based", "conditions": "time 9.0 day", "method_in_brief": "as §1"}, "[29]": {"tested_on": "NCI-H1975", "test": "Induction of apoptosis in human NCI-H1975 cells assessed as down regulation of Bcl-2 expression at 1 to 4 uM measured after 48 hrs by western blot analysis", "assay_type": "functional, cell-based", "conditions": "dose 1-4 µM", "method_in_brief": "as §2"}, "[30]": {"tested_on": "NCI-H1975", "test": "Effect on cell cycle progression in human NCI-H1975 cells assessed a accumulation of cells at G2/M phase at 2 uM measured after 24 hrs by RNase A/PI staining based flow cytometry analysis (Rvb= 5.78%)", "assay_type": "functional"}}, "note": "The source made the active and inactive calls. The rule behind the calls is not given here."}
{"smiles": "FC(F)(F)c1ccc(CSc2nc(Sc3nncs3)cc(C(F)(F)F)n2)cc1", "values": [{"measurement": "Activity", "setting": "[1]", "result": 30.39, "unit": "%"}, {"measurement": "inhibition at 4 µM", "setting": "[2]", "result": 90, "unit": "%"}, {"measurement": "Activity", "setting": "[3]", "result": 16.68, "unit": "%"}, {"measurement": "Activity", "setting": "[4]", "result": 44.55, "unit": "%"}, {"measurement": "Activity", "setting": "[5]", "result": "Active"}, {"measurement": "Activity", "setting": "[6]", "result": "Active"}, {"measurement": "Activity", "setting": "[7]", "result": 7.7, "unit": "%"}, {"measurement": "IC50", "setting": "[8]", "result": 37.4, "unit": "µM"}, {"measurement": "selectivity ratio", "setting": "[9]", "result": 16.5}, {"measurement": "Activity", "setting": "[10]", "result": 47.56, "unit": "%"}, {"measurement": "Activity", "setting": "[11]", "result": 31.16, "unit": "%"}, {"measurement": "IC50", "setting": "[12]", "result": 2.27, "unit": "µM"}, {"measurement": "Activity", "setting": "[13]", "result": "Active"}, {"measurement": "Activity", "setting": "[14]", "result": 34.53, "unit": "%"}, {"measurement": "Activity", "setting": "[15]", "result": 11.13, "unit": "%"}, {"measurement": "Activity", "setting": "[16]", "result": 51.84, "unit": "%"}, {"measurement": "Activity", "setting": "[17]", "result": 17.31, "unit": "%"}, {"measurement": "Activity", "setting": "[18]", "result": 25.06, "unit": "%"}, {"measurement": "Activity", "setting": "[19]", "result": 13.63, "unit": "%"}, {"measurement": "Activity", "setting": "[20]", "result": "Active"}, {"measurement": "IC50", "setting": "[21]", "result": 7.88, "unit": "µM"}, {"measurement": "IC50", "setting": "[22]", "result": 10.8, "unit": "µM"}, {"measurement": "IC50", "setting": "[23]", "result": 8.81, "unit": "µM"}, {"measurement": "Activity", "setting": "[24]", "result": "Active"}, {"measurement": "Activity", "setting": "[25]", "result": 5.04, "unit": "%"}, {"measurement": "Activity", "setting": "[26]", "result": 29.08, "unit": "%"}, {"measurement": "Activity", "setting": "[27]", "result": "Active"}, {"measurement": "inhibition", "setting": "[28]", "result": "Dose-Dependent Effect"}, {"measurement": "Activity", "setting": "[29]", "result": "Active"}, {"measurement": "Activity", "setting": "[30]", "result": 21.28, "unit": "%"}]}
